The source made the active and inactive calls. The rule behind the calls is not given here.
How the values were obtained:
Format in all cases: cell-based
[1] = molecular target: T1, Retinoic acid receptor RXR-alpha (Homo sapiens) (UniProt P19793); assay: (§1) Agonist activity at human RXR-alpha expressed in HEK293 cells coexpressing with pCMX-beta-gal after 24 to 48 hrs by luciferase reporter gene assay
T1 sequence (whole entry): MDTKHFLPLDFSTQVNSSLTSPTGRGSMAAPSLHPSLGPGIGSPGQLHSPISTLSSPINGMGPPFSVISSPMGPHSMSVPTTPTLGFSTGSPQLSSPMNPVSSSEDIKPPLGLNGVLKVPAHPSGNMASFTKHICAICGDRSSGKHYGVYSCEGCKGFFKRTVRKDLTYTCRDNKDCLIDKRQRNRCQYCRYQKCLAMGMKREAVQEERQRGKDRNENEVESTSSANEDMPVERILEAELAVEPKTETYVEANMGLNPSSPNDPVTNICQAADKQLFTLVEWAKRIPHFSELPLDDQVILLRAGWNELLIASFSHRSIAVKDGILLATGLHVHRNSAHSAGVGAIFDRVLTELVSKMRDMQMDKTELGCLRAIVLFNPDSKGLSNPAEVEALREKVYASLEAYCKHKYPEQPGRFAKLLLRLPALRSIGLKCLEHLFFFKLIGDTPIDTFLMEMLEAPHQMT
Procedure, shortened: (§2)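 HEK293 cells transfected by calcium phosphate with 60 ng pCMX-hRXR-α, 150 ng CRBPII-tk-Luc and 30 ng pCMX-β-gal plus carrier pUC18 (600 ng DNA per well). After 8 h the cells were washed and exposed to compound in medium with 10% FBS for 24−48 h. Luciferase was normalized to β-galactosidase. Triplicate or quadruplicate; representative of three independent experiments; EC50 from dose-response.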

[2] = molecular target: T2, Retinoic acid receptor RXR-alpha (Homo sapiens, UniProt P19793); assay: as §1; procedure, shortened: as §2
T2 sequence (P19793 whole entry): T1 sequence (whole entry)

Homo sapiens = species on record: Homo sapiens; assay: Activation of PPARgamma/RXR heterodimer in human hepatoma cells assessed as potentiation of rosiglitazone-induced increase in ANGPTL4 mRNA level at 10 uM by quantitative RT-PCR analysis
Procedure, shortened: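 HLE human hepatoma cells (DMEM, 10% FBS, 37 °C, 5% CO2) treated with or without rosiglitazone; ANGPTL4 mRNA by SYBR green qRT-PCR, β-actin-normalized delta-delta Ct, fold vs vehicle; means ± SD of three determinants, representative of three experiments.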

F9 = assay: Activation of RAR/RXR heterodimer in mouse F9 cells assessed as increase in CYP26A1 mRNA level at 10 uM by quantitative RT-PCR analysis
Procedure, shortened: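 F9 teratocarcinoma cells on 0.2% gelatin-coated dishes in DMEM/10% FBS; 24 h exposure with or without atRA (0.1 μM). CYP26A1 mRNA by qRT-PCR normalized to β-actin, fold vs vehicle; means ± SD of three determinants, one of three experiments; ANOVA/Bonferroni.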

[3] = molecular target: T3, Retinoic acid receptor alpha (Homo sapiens) (UniProt P10276); assay: Activation of human RAR-alpha expressed in HEK293 cells coexpressing with tk-betaRE-Luc after 24 hrs by luciferase reporter gene assay
T3 sequence (whole entry): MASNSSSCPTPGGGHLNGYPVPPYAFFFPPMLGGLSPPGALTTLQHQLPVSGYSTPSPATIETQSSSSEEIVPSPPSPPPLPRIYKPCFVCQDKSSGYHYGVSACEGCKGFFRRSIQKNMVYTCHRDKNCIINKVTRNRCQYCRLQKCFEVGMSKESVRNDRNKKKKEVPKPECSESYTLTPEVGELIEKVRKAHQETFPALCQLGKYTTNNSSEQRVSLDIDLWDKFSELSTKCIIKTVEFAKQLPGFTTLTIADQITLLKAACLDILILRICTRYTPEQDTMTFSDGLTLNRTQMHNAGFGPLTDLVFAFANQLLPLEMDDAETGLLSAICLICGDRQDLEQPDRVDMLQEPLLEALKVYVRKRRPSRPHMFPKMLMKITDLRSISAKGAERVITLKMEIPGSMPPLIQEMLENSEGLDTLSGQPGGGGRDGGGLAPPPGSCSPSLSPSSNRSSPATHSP
Procedure, shortened: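 Calcium phosphate transfection of HEK293 cells with 30 ng pCMX-hRAR-α, 120 ng tk-βRE-Luc and 30 ng pCMX-β-gal plus carrier pUC18 (600 ng DNA per well). Cells were washed 8 h later and incubated with compound in 10% FBS medium. Luciferase was normalized to β-galactosidase; triplicate or quadruplicate, representative of three experiments.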

[4] = molecular target: T4, Peroxisome proliferator-activated receptor delta (Mus musculus) (UniProt P35396); assay: Activation of PPARdelta in mouse C2C12 cells assessed as induction of ANGPTL4 mRNA expression at 10 uM after 24 hrs in presence of GW501516 by quantitative RT-PCR analysis
T4 sequence (whole entry): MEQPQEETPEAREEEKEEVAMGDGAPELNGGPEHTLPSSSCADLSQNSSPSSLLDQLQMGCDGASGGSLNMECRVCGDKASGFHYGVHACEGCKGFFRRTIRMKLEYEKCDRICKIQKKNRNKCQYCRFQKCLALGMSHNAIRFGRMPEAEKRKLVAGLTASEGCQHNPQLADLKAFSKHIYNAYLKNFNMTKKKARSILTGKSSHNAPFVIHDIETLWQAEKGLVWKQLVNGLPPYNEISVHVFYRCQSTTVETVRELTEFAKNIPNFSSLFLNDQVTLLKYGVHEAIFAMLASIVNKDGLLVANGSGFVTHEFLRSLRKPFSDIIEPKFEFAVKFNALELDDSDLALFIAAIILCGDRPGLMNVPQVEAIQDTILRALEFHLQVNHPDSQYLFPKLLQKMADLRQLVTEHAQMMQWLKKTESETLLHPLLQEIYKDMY
Procedure, shortened: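 Differentiated C2C12 myotubes (2% horse serum, 5 days) exposed 24 h with or without PPARδ agonist GW501516 (1 μM). mRNA quantified by SYBR green real-time RT-PCR, normalized to β-actin by delta-delta Ct, and expressed as fold induction vs vehicle; means ± SD of four determinants from one of two independent experiments; one-way ANOVA with Bonferroni.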

[5] = molecular target: T1, Retinoic acid receptor RXR-alpha (Homo sapiens); assay: Agonist activity at human RXR-alpha expressed in HEK293 cells coexpressing with pCMX-beta-gal at 10 uM after 24 to 48 hrs by luciferase reporter gene assay in presence of PA452 pan-antagonist
Procedure, shortened: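 RXRα reporter in HEK293: cotransfected with RXRα expression vector, luciferase reporter and pCMX-β-gal. Eight hours after transfection, cells were treated with test compound at 10 μM with or without the RXR pan-antagonist PA452 (10 μM). Luciferase was normalized to β-galactosidase. Means ± SD of three determinants; representative of three experiments; one-way ANOVA with Bonferroni's t-test.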

CC(C)=CCc1cc([C@@H]2CC(=O)c3ccc(O)c(CC=C(C)C)c3O2)cc2c1OC(C(C)(C)O)C2 (some centres not stated)
Activity [1]: Dose-dependent effect | EC50 [2]: 770 nM | Activity (Homo sapiens): Active | Activity (F9): Active | Activity [3]: inactive | Activity [4]: Active | Activity [5]: inactive

— ChEMBL document CHEMBL3351942, “Rexinoids isolated from Sophora tonkinensis with a gene expression profile distinct from the synthetic rexinoid bexarotene” (J Nat Prod, 2014)
